Source: PubChem BioAssay (several laboratories)
Only some compounds are listed: those with a hit (about 3.9% of all), similar ones and a draw of the others.
CHOP inh = inhibitors of CHOP induction in ER stress response | AID 2732 | CHO-K1 CHOP-promoter luciferase, tunicamycin-induced, 15-18 h | inhibition, % at 10 µM | hit rate 3.8% among 220,000;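 active = compounds that reduced the stress-induced luciferase reporter signal by more than about 70% of percent inhibition, limit read from the data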
XBP1 UPR activ = adaptive UPR (XBP1) activation; activation, % at 20 µM; hit rate 0.33% among 330,000; CHO-XBP1 luciferase reporter, IRE1-XBP1 UPR activation, luminescence; percent of tunicamycin response, DMSO as zero;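 active = versus positive control, 20 µM dose yields 30% or more activation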
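assay system = CHO-XBP1 luciferase reporter cells | amount = 1000 cells/well | buffer or medium = F12 plus 10% FBS | compound dosing = single point, 20 µM final compound, 1% DMSO | incubation = 16-18 h cell attachment at 37 °C, then 6 h compound exposure | detection = Steady-Glo luminescence read | controls = tunicamycin 10 µg/mL and vehicle-only wells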
Jurkat NFkB inh = inhibitors of the PMA/ionomycin-induced NF-kB reporter in Jurkat cells. PMA/ionomycin-induced NF-kB luciferase reporter, luminescence. inhibition, % at 4 µM. hit rate 0.53% among 330,000. AID 435003; in the data active = inhibition above about 50%
697 NFkB inh = lowers PMA/ionomycin-induced NF-kB signal in 697 B cells. 697 B-cell NF-kB luciferase reporter, 16 h. inhibition, % at 4 µM. hit rate 0.33% among 330,000; in the data active = inhibition above about 35%
CHOP UPR activ = activators of apoptotic arm of unfolded protein response (CHOP) | CHO-CHOP luciferase reporter, UPR activation, luminescence; percent of tunicamycin response over DMSO baseline | hit rate 0.34% among 330,000 | activation, % at 10 µM;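 active = at 10 µM dose, activation of 40% or more, normalized to positive control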
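Material: CHO-CHOP cells, stable luciferase reporter of PERK-eIF2a-CHOP signalling; quantity: 500 reporter cells seeded per well; buffer or medium: F12 medium containing 10% fetal bovine serum; compound: one dose, 10 µM in 0.5% DMSO; incubation: 6 h compound treatment, 37 °C; measured by: Steady-Glo luciferase luminescence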
Gli-Sufu block = antagonists of Gli-Sufu signaling. Sufu-KO-LIGHT fibroblasts, Gli luciferase reporter luminescence. hit rate 0.74% among 340,000. inhibition, % at 5 µM;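 active = inhibition above about 55%, limit read from the data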
Jurkat NFkB conf = inhibitors of the PMA/ionomycin-induced NF-kB reporter in Jurkat cells, retest; shares compounds with Jurkat NFkB inh; Jurkat NF-kB luciferase, 16 h; inhibition, % at 4 µM; hit rate 27% among 2,700; AID 435020;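 active = inhibition reaching about 45% at 4 µM in either replicate, limit read from the data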
697 NFkB conf = inhibitors of the PMA/ionomycin-induced NF-kB reporter in 697 B cells, retest; inhibition, % at 4 µM; 697 B-cell NF-kB luciferase, 16 h; shares compounds with 697 NFkB inh; AID 449746; hit rate 35% among 2,000; in the data active = inhibition mostly above about 28%, no sharp cut-off; inactive = mostly below about 22%
Gli antag conf = Gli-SUFU antagonism confirmation, single concentration. shares compounds with Gli-Sufu block. Sufu-KO-LIGHT cells, Gli luciferase reporter, luminescence. inhibition, % at 5 µM. hit rate 40% among 2,500. AID 602428;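 active = mean inhibition at 5 µM reaching about 45%, limit read from the data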
Gli cytotox = cytotoxicity counter-screen for Gli-SUFU antagonists; shares compounds with Gli-Sufu block; Sufu-KO-LIGHT cells cytotoxicity, ATP luminescence; cytotoxicity, % at 5 µM; hit rate 32% among 2,500;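 active = mean cytotoxicity at 5 µM above about 25%, limit read from the data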;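 also: cells exposed to compound overnight for roughly 16 to 18 hours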
Wnt3a cs = Wnt3a reporter inhibition counter-screen; inhibition, % at 6.25 µM; Wnt-LIGHT cells, Wnt3a-driven luciferase reporter, luminescence; AID 651995; shares compounds with Gli-Sufu block; hit rate 20% among 2,500;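 active = mean inhibition above about 25%, limit read from the data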
Of the large screens only hits and unclear results are named; the others gave an inactive call (follow-up assays come after a bar, where shown).

COc1ccc(/C=C/c2cc(-c3ccc(C)cc3)o[n+]2C)cc1	Jurkat NFkB inh 61, 697 NFkB inh 93, Gli-Sufu block 87 | Jurkat NFkB conf 52 | 697 NFkB conf 41
CC(C)(C)C(=O)CSc1ncnc2c1cnn2-c1ccccc1	none | Jurkat NFkB conf inactive | 697 NFkB conf inactive
CN(C)c1ccc(-c2n(C)c3ccccc3[n+]2C)cc1	Jurkat NFkB inh 76, 697 NFkB inh 42, Gli-Sufu block 80 | Jurkat NFkB conf 60 | 697 NFkB conf 57 | Gli antag conf 82 | Gli cytotox 36 | Wnt3a cs 27
Cc1cccc(C(=O)Nc2ccc3ccccc3c2)c1	none (no result: CHOP inh) | Jurkat NFkB conf inactive | 697 NFkB conf inactive
CCOc1ccc(OCc2cccc(C(=O)O)c2)cc1	CHOP inh 109, Jurkat NFkB inh 88, 697 NFkB inh 92 | Jurkat NFkB conf 90 | 697 NFkB conf 77
CCOc1ccc2nc(N(CCCN(C)C)C(=O)c3ccc4c(c3)CCCC4)sc2c1	none (no result: CHOP inh)
Nc1c(-c2ccccc2)cnc2c(-c3ccccc3)cnn12	none (no result: CHOP inh) | Jurkat NFkB conf inactive | 697 NFkB conf inactive
Cc1ccc(S(=O)(=O)NCc2ccncc2)c(C)c1C	Jurkat NFkB inh 62, Gli-Sufu block 76 | Jurkat NFkB conf 68 | Gli antag conf 74 | Gli cytotox 28 | Wnt3a cs 37
COc1cccc(C(=O)Nc2ccc3ccccc3c2)c1	none (no result: CHOP inh) | Jurkat NFkB conf inactive | 697 NFkB conf inactive
COc1cccc(CN(C)C(=O)c2cc(COc3ccc4ncccc4c3)on2)c1	Jurkat NFkB inh 52, Gli-Sufu block 57 | Jurkat NFkB conf inactive | Gli antag conf 57 | Gli cytotox inactive | Wnt3a cs 27
CC(=O)N1CCN(S(=O)(=O)c2cccc(C(=O)OCc3cccc(F)c3)c2)CC1	none (no result: CHOP inh)
Cc1ccc(NC(=O)c2scc3c2CCCC3)cc1	none | Jurkat NFkB conf inactive
COc1cccc(C(=O)Nc2nc3ccccc3s2)c1	none (no result: CHOP inh) | Jurkat NFkB conf inactive | 697 NFkB conf inactive
S=C(NCCCN1CCOCC1)N1CCN(c2nc(-c3ccc(Cl)cc3)cs2)CC1	CHOP inh 88, Jurkat NFkB inh 51 | Jurkat NFkB conf inactive | Gli antag conf inactive | Gli cytotox inactive | Wnt3a cs inactive
CC(C)Oc1ccccc1C1CC(=O)Nc2cc3c(cc21)OCCO3 (stereo not drawn)	Jurkat NFkB inh 78 (no result: CHOP inh) | Jurkat NFkB conf 51 | Gli antag conf 60 | Gli cytotox 59 | Wnt3a cs inactive
CCC(=O)NC(c1ccc(C)cc1)c1ccc2cccnc2c1O (stereo not drawn)	Jurkat NFkB inh 55, Gli-Sufu block 89 (no result: CHOP inh) | Jurkat NFkB conf 76 | Gli antag conf 82 | Gli cytotox 42 | Wnt3a cs 83
Cc1ccc(N/C(N)=N/c2nc(CSc3nnc(C)s3)cc(=O)[nH]2)c(C)c1	Jurkat NFkB inh 72 | Jurkat NFkB conf 52 | Gli antag conf 57 | Gli cytotox 56 | Wnt3a cs inactive
Cn1cccc1/C=C1\CCc2ccccc2C1=O	none | Jurkat NFkB conf inactive | 697 NFkB conf inactive
CCCC(=O)NC(c1ccccc1Cl)c1ccc2cccnc2c1O (stereo not drawn)	Jurkat NFkB inh 63, Gli-Sufu block 83 (no result: CHOP inh) | Jurkat NFkB conf 81 | Gli antag conf 80 | Gli cytotox 28 | Wnt3a cs 69
O=C1C=C(c2ccc3cc[nH]c3c2)C[C@@H](c2ccc3c(c2)OCO3)C1	Jurkat NFkB inh 53, Gli-Sufu block 59 (no result: CHOP inh) | Jurkat NFkB conf inactive | Gli antag conf inactive | Gli cytotox inactive | Wnt3a cs inactive
CC(C)C(NC(=O)OC(C)(C)C)C(=O)NC(CCC(=O)OCc1ccccc1)C(N)=O (stereo not drawn)	none
O=C(N/N=C\c1cc(Br)ccc1O)c1ccc(S(=O)(=O)N2CCCCC2)cc1	Jurkat NFkB inh 54, Gli-Sufu block 77 | Jurkat NFkB conf inactive | Gli antag conf 76 | Gli cytotox 30 | Wnt3a cs 74
COC(=O)c1cnc(Oc2ccc(NC(=O)NC(=O)c3c(OC)cccc3OC)cc2)cc1C(F)(F)F	Jurkat NFkB inh 66 | Jurkat NFkB conf 60 | Gli antag conf 53 | Gli cytotox 58 | Wnt3a cs inactive
CCN(C(=O)c1ccc(C(C)(C)C)cc1)c1nnc(Cn2nnc3ccccc32)s1	Jurkat NFkB inh 57, 697 NFkB inh 96, Gli-Sufu block 61 (no result: CHOP inh) | Jurkat NFkB conf 69 | 697 NFkB conf 91 | Gli antag conf 61 | Gli cytotox 33 | Wnt3a cs 42
O=C(N/N=C\c1ccc(Cl)cc1)C1=NOC2COC3(CCN(c4ccc([N+](=O)[O-])cc4)CC3)OCC12 (stereo not drawn)	none
O=C(OCc1ccccc1F)c1cc([N+](=O)[O-])ccc1N1CCOCC1	none (no result: CHOP inh)
O=C(NCCc1ccccc1)C(c1cccs1)N(C(=O)c1csnn1)C1CC1 (stereo not drawn)	none
COc1ccc(-c2cc(C(=O)N3CCCC3)c3ccccc3n2)cc1	none (no result: CHOP inh)
CNc1ccccc1C(C)(C)c1cc(-c2cccc(OC)c2)no1	Jurkat NFkB inh 51, Gli-Sufu block 71 | Jurkat NFkB conf inactive | Gli antag conf 76 | Gli cytotox 42 | Wnt3a cs inactive
CCOc1cc(C(=O)N/N=C/C(Br)=C/c2ccccc2)cc(OCC)c1OCC	Jurkat NFkB inh 58 | Jurkat NFkB conf inactive | Gli antag conf 64 | Gli cytotox 47 | Wnt3a cs inactive
C[C@H](CO)N1C[C@H](C)[C@@H](CN(C)C(=O)Nc2ccccc2)Oc2ccc(NC(=O)Cc3ccccc3)cc2C1=O	none (no result: CHOP inh)
Nc1nc(Cl)cc(N2CCC(c3cc(-c4ccc(Cl)cc4)n[nH]3)CC2)n1	Jurkat NFkB inh 70, Gli-Sufu block 74 | Jurkat NFkB conf 63 | Gli antag conf 78 | Gli cytotox inactive | Wnt3a cs 68
O=C(/C=C\Nc1ccc2c(c1)OCO2)c1ccc(Cl)s1	none | Jurkat NFkB conf inactive | 697 NFkB conf inactive
Cc1ccc2oc(C(=O)Nc3cc(C)on3)c(C)c2c1	none (no result: CHOP inh) | Jurkat NFkB conf inactive
